For assay [1], the target named is Tyrosine-protein kinase Lck (Homo sapiens, UniProt P06239). Kind of assay: Inhibition of p56 Lck tyrosine kinase.
Another assay deals with Jurkat. Kind of assay: Inhibition of Calcium release in jurkat cells. Type of assay: functional, cell-based. The following applies: Homo sapiens. The gist of the method:
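Jurkat cells loaded with Fluo-3, washed in HBSS with 1 mM CaCl₂, 1 mM MgCl₂, 10 mM HEPES, 2 mM probenecid, 1% FBS, pH 7.4. Final 3 × 10⁵ cells/mL. Compound added for 15 min at room temperature, then anti-CD3 (clone X35, final 0.25 µg/mL). FLIPR fluorescence followed for 13 min. Peak minus baseline plotted against concentration gives EC₅₀. Mean of two or more experiments in duplicate ± SD.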

For another assay, the species on record is Homo sapiens. The experiment in a line: Inhibition of IL-2 production in human whole blood. Type of assay: functional.
The next assay can be described thus: tissue or blood. Type of assay: functional, tissue-based. The following applies: Homo sapiens.

Where only a bound is given, the exact number is not on record here.

Sequence of Tyrosine-protein kinase Lck (P06239 whole entry): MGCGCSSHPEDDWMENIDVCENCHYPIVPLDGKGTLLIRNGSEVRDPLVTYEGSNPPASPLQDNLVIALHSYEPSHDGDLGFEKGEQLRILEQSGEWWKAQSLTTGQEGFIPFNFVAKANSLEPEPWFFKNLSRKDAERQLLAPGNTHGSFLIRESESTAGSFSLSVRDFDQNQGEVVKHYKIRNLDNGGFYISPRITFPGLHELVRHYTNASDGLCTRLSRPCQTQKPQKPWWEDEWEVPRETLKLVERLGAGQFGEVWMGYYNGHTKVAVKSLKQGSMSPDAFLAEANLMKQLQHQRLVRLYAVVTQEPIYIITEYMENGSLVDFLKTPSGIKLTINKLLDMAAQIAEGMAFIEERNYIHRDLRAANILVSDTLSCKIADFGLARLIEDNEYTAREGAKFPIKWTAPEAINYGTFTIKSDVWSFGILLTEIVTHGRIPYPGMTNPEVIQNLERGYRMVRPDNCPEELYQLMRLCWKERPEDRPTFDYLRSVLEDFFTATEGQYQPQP

Consider `Cc1nc(O)c2c(ccc3nc(Nc4c(Cl)cccc4Cl)n(C)c32)c1CCCN1CCOCC1`, for which inhibition in assay [1] was half-maximal at 0.11 µM (IC50). Besides, in the assay with Jurkat, the EC50 was 0.3 µM.

In the case of `CCNC/C=C/c1nc(O)c2c(ccc3nc(Nc4c(Cl)cccc4Cl)n(C)c32)c1C`, 0.002 µM corresponded to half-maximal inhibition in assay [1] (IC50). Also, the EC50 with Jurkat worked out at 0.009 µM.

`Cc1nc(O)c2c(ccc3nc(Nc4c(Cl)cccc4Cl)n(C)c32)c1CCC(=O)N1CCOCC1` displayed an IC50 in assay [1] of 0.12 µM. Besides, in the assay with Jurkat, the EC50 was 0.27 µM.

In turn, `CCn1c(Nc2c(Cl)cccc2Cl)nc2ccc3c(C)c(C)nc(O)c3c21` came in with an IC50 in assay [1] of more than 2.5 µM.

Compound `Cc1nc(O)c2c(ccc3nc(Nc4c(Cl)cccc4Cl)n(C)c32)c1CC(=O)N1CCN(C)CC1` registered an IC50 in assay [1] of 0.44 µM. For the same compound, the EC50 in the assay on Jurkat was found to be 1.2 µM.

For the compound `Cc1c(/C=C/CN)nc(O)c2c1ccc1nc(Nc3c(Cl)cccc3Cl)n(C)c12`, the EC50 worked out at 3.3 µM in the assay filed under Homo sapiens, 0.92 µM in “tissue or blood” and 0.021 µM with Jurkat. The same compound displayed an IC50 in assay [1] of 0.002 µM.

The compound `Cc1c(/C=C/CN2CCOCC2)nc(O)c2c1ccc1nc(Nc3c(Cl)cccc3Cl)n(C)c12` showed an IC50 in assay [1] of 0.004 µM. In addition, the EC50 in “tissue or blood” is 0.17 µM; with Jurkat, 0.03 µM.

With `Cc1nc(O)c2c(cc(-c3ccc(F)nc3F)c3nc(Nc4c(Cl)cccc4Cl)n(C)c32)c1C`, the IC50 in assay [1] was found to be 0.05 µM. In addition, in the assay with Jurkat, the EC50 was found to be 0.37 µM.

With `Cc1c(CNCc2ccccc2)nc(O)c2c1ccc1nc(Nc3c(Cl)cccc3Cl)n(C)c12`, in assay [1], the IC50 stood at 2 µM. Besides, the EC50 in the assay with Jurkat was 4.2 µM.

`Cc1nc(O)c2c(ccc3nc(Nc4c(Cl)cccc4Cl)n(C)c32)c1CCN1CCOCC1` yielded an IC50 in assay [1] of 0.03 µM. The concentration giving a half-maximal response (EC50) with Jurkat stood at 0.27 µM.

In the case of `Cc1c(/C=C/CN(C)C)nc(O)c2c1ccc1nc(Nc3c(Cl)cccc3Cl)n(C)c12`, the EC50 in the assay filed under Homo sapiens amounted to 0.68 µM; in the assay “tissue or blood”, 0.56 µM; with Jurkat, 0.01 µM. The compound further registered an IC50 in assay [1] of 0.003 µM.

Regarding `Cc1nc(O)c2c(ccc3nc(Nc4c(Cl)cccc4Cl)n(C)c32)c1CCO`, half-maximal inhibition in assay [1] (IC50) was put at 0.027 µM. Also, in the assay with Jurkat, the EC50 was determined as 0.09 µM.

With `Cc1nc(O)c2c(ccc3[nH]c(Nc4c(Cl)cccc4Cl)nc32)c1C`, in assay [1], the IC50 was 0.11 µM. In the assay on Jurkat, the EC50 was found to be 0.18 µM.

Regarding `Cc1c(/C=C/CN(C)Cc2ccccc2)nc(O)c2c1ccc1nc(Nc3c(Cl)cccc3Cl)n(C)c12`, the IC50 in assay [1] is 0.01 µM. In addition, the concentration giving a half-maximal response (EC50) in the assay on Jurkat came to 0.2 µM.

`CCNC(=O)Cc1c(C)nc(O)c2c1ccc1nc(Nc3c(Cl)cccc3Cl)n(C)c12` registered a half-inhibitory concentration (IC50) in assay [1] of 0.46 µM. The EC50 in the assay with Jurkat was found to be 0.6 µM.

`C=CC(O)c1nc(O)c2c(ccc3nc(Nc4c(Cl)cccc4Cl)n(C)c32)c1C` (stereo unspecified): half-maximal inhibition in assay [1] (IC50) required 0.57 µM. In addition, the concentration giving a half-maximal response (EC50) in the assay with Jurkat stood at 1.3 µM.

Regarding `CCOC(=O)Cc1c(C)nc(O)c2c1ccc1nc(Nc3c(Cl)cccc3Cl)n(C)c12`, the IC50 in assay [1] came out at 0.7 µM. For the same compound, the EC50 in the assay with Jurkat was found to be 0.14 µM.

Consider `Cc1c(/C=C/CN2CCCC2)nc(O)c2c1ccc1nc(Nc3c(Cl)cccc3Cl)n(C)c12`, for which the EC50 in the assay filed under Homo sapiens is 0.3 µM; in “tissue or blood”, 0.15 µM; in the assay with Jurkat, 0.005 µM.

As for `COc1ccc(CNCc2cc3c(C)c(C)nc(O)c3c3c2nc(Nc2c(Cl)cccc2Cl)n3C)cc1`, the midpoint of inhibition in assay [1], the IC50, lay at 0.18 µM. For the same compound, the EC50 in the assay with Jurkat amounted to 0.5 µM.

Consider `C=Cc1nc(O)c2c(ccc3nc(Nc4c(Cl)cccc4Cl)n(C)c32)c1C`, for which the values for the EC50 in the assay listed under Homo sapiens, in the assay “tissue or blood” and with Jurkat were 12 µM, 0.9 µM and 0.02 µM, respectively. Moreover, the half-inhibitory concentration (IC50) in assay [1] was 0.045 µM.

`Cc1c(C=O)nc(O)c2c1ccc1nc(Nc3c(Cl)cccc3Cl)n(C)c12` returned an IC50 in assay [1] of 0.17 µM. Besides, the half-maximal effective concentration (EC50) in the assay on Jurkat stood at 0.45 µM.

`COC(=O)/C=C/c1nc(O)c2c(ccc3nc(Nc4c(Cl)cccc4Cl)n(C)c32)c1C` yielded an IC50 in assay [1] of 0.086 µM. In the assay with Jurkat, the 50% effective concentration (EC50) was 0.07 µM.

Compound `Cc1nc(O)c2c(ccc3c2nc(Nc2c(Cl)cccc2Cl)n3C)c1C` yielded an IC50 in assay [1] of more than 2 µM.

`Cc1nc(O)c2c(ccc3nc(Nc4c(Cl)cccc4Cl)n(C)c32)c1CC(=O)N1CCCC1`: the IC50 in assay [1] was 0.74 µM. Besides, in the assay with Jurkat, the EC50 amounted to 0.27 µM.

Consider `Cc1nc(O)c2c(cc(CNCCO)c3nc(Nc4c(Cl)cccc4Cl)n(C)c32)c1C`, for which half-maximal inhibition in assay [1] (IC50) required 0.026 µM. In addition, the EC50 in the assay on Jurkat came to 0.12 µM.

As for `Cc1nc(O)c2c(ccc3nc(Nc4c(Cl)cccc4Cl)n(C)c32)c1C`, the EC50 in the assay listed under Homo sapiens was found to be 1.1 µM; in the assay on Jurkat, 0.13 µM. This compound gave an IC50 in assay [1] of 0.023 µM.

For the compound `CCc1nc(O)c2c(ccc3nc(Nc4c(Cl)cccc4Cl)n(C)c32)c1C`, in assay [1], half-maximal inhibition (IC50) was put at 0.78 µM. For the same compound, the EC50 in the assay with Jurkat was determined as 0.08 µM.

For `Cc1nc(O)c2c(ccc3nc(Nc4c(Cl)cccc4Cl)n(C)c32)c1CC(=O)N1CCOCC1`, the half-inhibitory concentration (IC50) in assay [1] came to 0.12 µM. Also, in the assay with Jurkat, the EC50 came out at 0.66 µM.

Consider `COC(=O)c1c(C)nc(O)c2c1ccc1nc(Nc3c(Cl)cccc3Cl)n(C)c12`, for which the IC50 in assay [1] is 0.087 µM. Also, in the assay with Jurkat, the EC50 is 0.09 µM.

Regarding `Cc1c(/C=C/CO)nc(O)c2c1ccc1nc(Nc3c(Cl)cccc3Cl)n(C)c12`, the EC50 in the assay filed under Homo sapiens worked out at 3 µM; in the assay with Jurkat, 0.008 µM.

For `COC(=O)CCc1nc(O)c2c(ccc3nc(Nc4c(Cl)cccc4Cl)n(C)c32)c1C`, in assay [1], inhibition was half-maximal at 0.36 µM (IC50). Besides, the EC50 with Jurkat turned out to be 0.23 µM.

In assay [1], `Cc1c(CO)nc(O)c2c1ccc1nc(Nc3c(Cl)cccc3Cl)n(C)c12` showed a 50% inhibitory concentration (IC50) of 0.77 µM. Further, in the assay with Jurkat, the EC50 was 0.24 µM.
